{"source": "ChEMBL document CHEMBL4406834", "about": "“Phenylthiazoles with nitrogenous side chain: An approach to overcome molecular obesity” (Eur J Med Chem, 2019)", "key": {"Staphylococcus aureus [1]": {"tested_on": "Staphylococcus aureus", "assay": "Antibacterial activity against methicillin-resistant Staphylococcus aureus NRS384 USA300 after 18 to 20 hrs by broth microdilution assay", "type": "functional", "how_it_was_run": "(§1)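 Broth microdilution per CLSI. Strains grown aerobically overnight on tryptone soy agar at 37 °C, adjusted to 0.5 McFarland, then diluted in cation-adjusted Mueller-Hinton broth to about 5 × 10^5 CFU/mL. Compounds (10 mg/mL DMSO stocks) serially diluted. Incubated aerobically at 37 °C for 18-20 h. MIC is the lowest concentration with no visible growth.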"}, "Staphylococcus aureus [2]": {"tested_on": "Staphylococcus aureus", "assay": "Antibiofilm activity against methicillin resistant Staphylococcus aureus NRS384 USA300 assessed as disruption of matured biofilm formation at 4 x MIC incubated for 24 hrs by crystal violet staining based spectrophotometric analysis", "type": "functional, organism-based", "how_it_was_run": "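MRSA USA300 overnight culture diluted 1:100 in tryptic soy broth + 1% glucose. Biofilm formed for 24 h at 37 °C. Planktonic cells removed, then compounds added at 256 to 2 µg/mL in TSB for 24 h at 37 °C. Wells washed with PBS, stained with 0.1% crystal violet for 30 min, destained with ethanol, read at OD595. Percent eradication relative to DMSO; unpaired t test.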"}, "Streptococcus pneumoniae [3]": {"tested_on": "Streptococcus pneumoniae", "assay": "Bactericidal activity against methicillin-resistant Streptococcus pneumoniae ATCC 700677 incubated for 18 to 20 hrs followed by replating on tryptic soy agar plate and further incubated for 18 to 24 hrs by CLSI-based broth microdilution assay", "type": "functional", "how_it_was_run": "(§2)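 MBC: after the broth microdilution MIC (CAMHB, ~5 × 10^5 CFU/mL, 37 °C, 18-20 h), 4 µL from wells without growth plated onto tryptic soy agar. Plates incubated 37 °C for 18-20 h. MBC is the lowest concentration giving 99.9% reduction in growth.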"}, "Streptococcus pneumoniae [4]": {"tested_on": "Streptococcus pneumoniae", "assay": "Bactericidal activity against cephalosporin-resistant Streptococcus pneumoniae ATCC 51916 incubated for 18 to 20 hrs followed by replating on tryptic soy agar plate and further incubated for 18 to 24 hrs by CLSI-based broth microdilution assay", "type": "functional", "how_it_was_run": "as §2"}, "Enterococcus faecium [5]": {"tested_on": "Enterococcus faecium", "assay": "Bactericidal activity against vancomycin-resistant Enterococcus faecium ATCC 700221 incubated for 18 to 20 hrs followed by replating on tryptic soy agar plate and further incubated for 18 to 24 hrs by CLSI-based broth microdilution assay", "type": "functional", "how_it_was_run": "as §2"}, "Enterococcus faecalis [6]": {"tested_on": "Enterococcus faecalis", "assay": "Bactericidal activity against vancomycin-resistant Enterococcus faecalis ATCC 51299 incubated for 18 to 20 hrs followed by replating on tryptic soy agar plate and further incubated for 18 to 24 hrs by CLSI-based broth microdilution assay", "type": "functional", "how_it_was_run": "as §2"}, "Streptococcus pneumoniae [7]": {"tested_on": "Streptococcus pneumoniae", "assay": "Antibacterial activity against methicillin-resistant Streptococcus pneumoniae ATCC 700677 after 18 to 20 hrs by CLSI-based broth microdilution assay", "type": "functional", "how_it_was_run": "as §1"}, "Listeria monocytogenes": {"tested_on": "Listeria monocytogenes", "assay": "Antibacterial activity against Listeria monocytogenes ATCC 19111 after 18 to 20 hrs by CLSI-based broth microdilution assay", "type": "functional"}, "Streptococcus pneumoniae [8]": {"tested_on": "Streptococcus pneumoniae", "assay": "Antibacterial activity against cephalosporin-resistant Streptococcus pneumoniae ATCC 51916 after 18 to 20 hrs by CLSI-based broth microdilution assay", "type": "functional", "how_it_was_run": "as §1"}, "Enterococcus faecium [9]": {"tested_on": "Enterococcus faecium", "assay": "Antibacterial activity against vancomycin-resistant Enterococcus faecium ATCC 700221 after 18 to 20 hrs by CLSI-based broth microdilution assay", "type": "functional", "how_it_was_run": "as §1"}, "Enterococcus faecalis [10]": {"tested_on": "Enterococcus faecalis", "assay": "Antibacterial activity against vancomycin-resistant Enterococcus faecalis ATCC 51299 after 18 to 20 hrs by CLSI-based broth microdilution assay", "type": "functional", "how_it_was_run": "as §1"}, "Staphylococcus aureus [11]": {"tested_on": "Staphylococcus aureus", "assay": "Bactericidal activity against vancomycin-resistant Staphylococcus aureus 12 incubated for 18 to 20 hrs followed by replating on tryptic soy agar plate and further incubated for 18 to 24 hrs by CLSI-based broth microdilution assay", "type": "functional", "how_it_was_run": "as §2"}, "Staphylococcus aureus [12]": {"tested_on": "Staphylococcus aureus", "assay": "Bactericidal activity against vancomycin-resistant Staphylococcus aureus 10 incubated for 18 to 20 hrs followed by replating on tryptic soy agar plate and further incubated for 18 to 24 hrs by CLSI-based broth microdilution assay", "type": "functional", "how_it_was_run": "as §2"}, "Staphylococcus aureus [13]": {"tested_on": "Staphylococcus aureus", "assay": "Bactericidal activity against methicilline-resistant Staphylococcus aureus NRS386 USA700 incubated for 18 to 20 hrs followed by replating on tryptic soy agar plate and further incubated for 18 to 24 hrs by CLSI-based broth microdilution assay", "type": "functional", "how_it_was_run": "as §2"}, "Staphylococcus aureus [14]": {"tested_on": "Staphylococcus aureus", "assay": "Bactericidal activity against methicilline-resistant Staphylococcus aureus NRS385 USA500 incubated for 18 to 20 hrs followed by replating on tryptic soy agar plate and further incubated for 18 to 24 hrs by CLSI-based broth microdilution assay", "type": "functional", "how_it_was_run": "as §2"}, "Staphylococcus aureus [15]": {"tested_on": "Staphylococcus aureus", "assay": "Bactericidal activity against methicilline-resistant Staphylococcus aureus NRS384 USA300 incubated for 18 to 20 hrs followed by replating on tryptic soy agar plate and further incubated for 18 to 24 hrs by CLSI-based broth microdilution assay", "type": "functional", "how_it_was_run": "as §2"}, "Staphylococcus aureus [16]": {"tested_on": "Staphylococcus aureus", "assay": "Bactericidal activity against methicilline-resistant Staphylococcus aureus NRS123 USA400 incubated for 18 to 20 hrs followed by replating on tryptic soy agar plate and further incubated for 18 to 24 hrs by CLSI-based broth microdilution assay", "type": "functional", "how_it_was_run": "as §2"}, "Staphylococcus aureus [17]": {"tested_on": "Staphylococcus aureus", "assay": "Bactericidal activity against methicilline-resistant Staphylococcus aureus NRS-119 incubated for 18 to 20 hrs followed by replating on tryptic soy agar plate and further incubated for 18 to 24 hrs by CLSI-based broth microdilution assay", "type": "functional", "how_it_was_run": "as §2"}, "Staphylococcus aureus [18]": {"tested_on": "Staphylococcus aureus", "assay": "Bactericidal activity against methicilline-sensitive Staphylococcus aureus NRS-107 incubated for 18 to 20 hrs followed by replating on tryptic soy agar plate and further incubated for 18 to 24 hrs by CLSI-based broth microdilution assay", "type": "functional", "how_it_was_run": "as §2"}, "Staphylococcus aureus [19]": {"tested_on": "Staphylococcus aureus", "assay": "Bactericidal activity against methicilline-sensitive Staphylococcus aureus ATCC 6538 incubated for 18 to 20 hrs followed by replating on tryptic soy agar plate and further incubated for 18 to 24 hrs by CLSI-based broth microdilution assay", "type": "functional", "how_it_was_run": "as §2"}, "Staphylococcus aureus [20]": {"tested_on": "Staphylococcus aureus", "assay": "Bactericidal activity against Staphylococcus aureus ATCC BAA42 incubated for 18 to 20 hrs followed by replating on tryptic soy agar plate and further incubated for 18 to 24 hrs by CLSI-based broth microdilution assay", "type": "functional", "how_it_was_run": "as §2"}, "Staphylococcus aureus [21]": {"tested_on": "Staphylococcus aureus", "assay": "Antibacterial activity against vancomycin-resistant Staphylococcus aureus 12 after 18 to 20 hrs by CLSI-based broth microdilution assay", "type": "functional", "how_it_was_run": "as §1"}, "Staphylococcus aureus [22]": {"tested_on": "Staphylococcus aureus", "assay": "Antibacterial activity against vancomycin-resistant Staphylococcus aureus 10 after 18 to 20 hrs by CLSI-based broth microdilution assay", "type": "functional", "how_it_was_run": "as §1"}, "Staphylococcus aureus [23]": {"tested_on": "Staphylococcus aureus", "assay": "Antibacterial activity against Staphylococcus aureus ATCC BAA42 after 18 to 20 hrs by CLSI-based broth microdilution assay", "type": "functional", "how_it_was_run": "as §1"}, "Staphylococcus aureus [24]": {"tested_on": "Staphylococcus aureus", "assay": "Antibacterial activity against intracellular methicillin resistant Staphylococcus aureus USA400 infected in mouse J774 cells assessed as intracellular bacterial cells at 2 times MIC concentration incubated for 24 hrs followed by re-plating on TSA plate for 18 to 22 hrs by serial dilution method", "type": "functional, organism-based", "how_it_was_run": "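J774 murine macrophages in DMEM + 10% FBS, 37 °C, 5% CO2, infected with MRSA USA400 at MOI ~10:1 for 1 h. Washed with gentamicin 100 µg/mL to kill extracellular bacteria. […] Cells lysed with 0.1% Triton-X, serially diluted in PBS, plated on TSA for 18-22 h, CFU counted. One-way ANOVA with Dunnett's test.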"}, "Staphylococcus aureus [25]": {"tested_on": "Staphylococcus aureus", "assay": "Bactericidal activity against methicillin-resistant Staphylococcus aureus USA400 assessed as reduction in bacterial burden at 5 times MIC after 24 hrs by time kill assay", "type": "functional, organism-based"}}, "note": "Active and inactive are the calls of the source. The calls are words filed in the database; no cut-off is given here."}
{"smiles": "C/C(=N\\NC(=N)N)c1sc(-c2ccc(N3CCCCCC3)cc2)nc1C", "values": [{"measurement": "MIC", "setting": "Staphylococcus aureus [1]", "result": "> 128", "unit": "µg/mL"}]}
{"smiles": "C/C(=N\\NC(=N)N)c1sc(-c2ccc(N3CCC(C)CC3)cc2)nc1C", "values": [{"measurement": "MIC", "setting": "Staphylococcus aureus [1]", "result": 16, "unit": "µg/mL"}]}
{"smiles": "C/C(=N\\NC(=N)N)c1sc(-c2ccc(N3CCC(Br)CC3)cc2)nc1C", "values": [{"measurement": "MIC", "setting": "Staphylococcus aureus [1]", "result": 8, "unit": "µg/mL"}]}
{"smiles": "CN[C@H](CC(C)C)C(=O)N[C@H]1C(=O)N[C@@H](CC(N)=O)C(=O)N[C@H]2C(=O)N[C@H]3C(=O)N[C@H](C(=O)N[C@H](C(=O)O)c4cc(O)cc(O)c4-c4cc3ccc4O)[C@H](O)c3ccc(c(Cl)c3)Oc3cc2cc(c3O[C@@H]2O[C@H](CO)[C@@H](O)[C@H](O)[C@H]2O[C@H]2C[C@](C)(N)[C@H](O)[C@H](C)O2)Oc2ccc(cc2Cl)[C@H]1O", "note": "[VANCOMYCIN]", "values": [{"measurement": "inhibition", "setting": "Staphylococcus aureus [2]", "result": "inactive"}, {"measurement": "MBC", "setting": "Streptococcus pneumoniae [3]", "result": 1, "unit": "µg/mL"}, {"measurement": "MBC", "setting": "Streptococcus pneumoniae [4]", "result": 1, "unit": "µg/mL"}, {"measurement": "MBC", "setting": "Enterococcus faecium [5]", "result": "> 64", "unit": "µg/mL"}, {"measurement": "MBC", "setting": "Enterococcus faecalis [6]", "result": 64, "unit": "µg/mL"}, {"measurement": "MIC", "setting": "Streptococcus pneumoniae [7]", "result": 1, "unit": "µg/mL"}, {"measurement": "MIC", "setting": "Listeria monocytogenes", "result": 0.5, "unit": "µg/mL"}, {"measurement": "MIC", "setting": "Streptococcus pneumoniae [8]", "result": 0.5, "unit": "µg/mL"}, {"measurement": "MIC", "setting": "Enterococcus faecium [9]", "result": "> 64", "unit": "µg/mL"}, {"measurement": "MIC", "setting": "Enterococcus faecalis [10]", "result": 32, "unit": "µg/mL"}, {"measurement": "MBC", "setting": "Staphylococcus aureus [11]", "result": "> 64", "unit": "µg/mL"}, {"measurement": "MBC", "setting": "Staphylococcus aureus [12]", "result": "> 64", "unit": "µg/mL"}, {"measurement": "MBC", "setting": "Staphylococcus aureus [13]", "result": 1, "unit": "µg/mL"}, {"measurement": "MBC", "setting": "Staphylococcus aureus [14]", "result": 1, "unit": "µg/mL"}, {"measurement": "MBC", "setting": "Staphylococcus aureus [15]", "result": 1, "unit": "µg/mL"}, {"measurement": "MBC", "setting": "Staphylococcus aureus [16]", "result": 1, "unit": "µg/mL"}, {"measurement": "MBC", "setting": "Staphylococcus aureus [17]", "result": 1, "unit": "µg/mL"}, {"measurement": "MBC", "setting": "Staphylococcus aureus [18]", "result": 1, "unit": "µg/mL"}, {"measurement": "MBC", "setting": "Staphylococcus aureus [19]", "result": 1, "unit": "µg/mL"}, {"measurement": "MBC", "setting": "Staphylococcus aureus [20]", "result": "≤ 0.5", "unit": "µg/mL"}, {"measurement": "MIC", "setting": "Staphylococcus aureus [21]", "result": "> 64", "unit": "µg/mL"}, {"measurement": "MIC", "setting": "Staphylococcus aureus [22]", "result": "> 64", "unit": "µg/mL"}, {"measurement": "MIC", "setting": "Staphylococcus aureus [23]", "result": "≤ 0.5", "unit": "µg/mL"}, {"measurement": "inhibition", "setting": "Staphylococcus aureus [24]", "result": "inactive"}, {"measurement": "inhibition", "setting": "Staphylococcus aureus [25]", "result": "Active"}]}
